Reference: PMC10076185 (Experimental eye research, 2023)

Experiments:
Assay in all cases: SPR, protein immobilised by amine coupling, OneStep injection
Type in all cases: binding
GSTP1 = GSTP1 (Homo sapiens, UniProt P09211)
Procedure, shortened: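 Human GSTP1 was expressed in E. coli and purified in-house, then amine-coupled to a carboxyl chip with an unmodified reference surface. Test compound in 100% DMSO was diluted to 1–100 µM in running buffer (10 mM PBS, 0.1% polyvinylpyrrolidone, 5% DMSO, pH 7.4) and injected as a Taylor-dispersion gradient, three times per concentration, at 25 °C. Sensorgrams were double-referenced with buffer blanks, and equilibrium binding constants were fitted.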

Human IRBP = Human IRBP (Homo sapiens, UniProt P10745)
Human IRBP, sequence (P10745 18-1247): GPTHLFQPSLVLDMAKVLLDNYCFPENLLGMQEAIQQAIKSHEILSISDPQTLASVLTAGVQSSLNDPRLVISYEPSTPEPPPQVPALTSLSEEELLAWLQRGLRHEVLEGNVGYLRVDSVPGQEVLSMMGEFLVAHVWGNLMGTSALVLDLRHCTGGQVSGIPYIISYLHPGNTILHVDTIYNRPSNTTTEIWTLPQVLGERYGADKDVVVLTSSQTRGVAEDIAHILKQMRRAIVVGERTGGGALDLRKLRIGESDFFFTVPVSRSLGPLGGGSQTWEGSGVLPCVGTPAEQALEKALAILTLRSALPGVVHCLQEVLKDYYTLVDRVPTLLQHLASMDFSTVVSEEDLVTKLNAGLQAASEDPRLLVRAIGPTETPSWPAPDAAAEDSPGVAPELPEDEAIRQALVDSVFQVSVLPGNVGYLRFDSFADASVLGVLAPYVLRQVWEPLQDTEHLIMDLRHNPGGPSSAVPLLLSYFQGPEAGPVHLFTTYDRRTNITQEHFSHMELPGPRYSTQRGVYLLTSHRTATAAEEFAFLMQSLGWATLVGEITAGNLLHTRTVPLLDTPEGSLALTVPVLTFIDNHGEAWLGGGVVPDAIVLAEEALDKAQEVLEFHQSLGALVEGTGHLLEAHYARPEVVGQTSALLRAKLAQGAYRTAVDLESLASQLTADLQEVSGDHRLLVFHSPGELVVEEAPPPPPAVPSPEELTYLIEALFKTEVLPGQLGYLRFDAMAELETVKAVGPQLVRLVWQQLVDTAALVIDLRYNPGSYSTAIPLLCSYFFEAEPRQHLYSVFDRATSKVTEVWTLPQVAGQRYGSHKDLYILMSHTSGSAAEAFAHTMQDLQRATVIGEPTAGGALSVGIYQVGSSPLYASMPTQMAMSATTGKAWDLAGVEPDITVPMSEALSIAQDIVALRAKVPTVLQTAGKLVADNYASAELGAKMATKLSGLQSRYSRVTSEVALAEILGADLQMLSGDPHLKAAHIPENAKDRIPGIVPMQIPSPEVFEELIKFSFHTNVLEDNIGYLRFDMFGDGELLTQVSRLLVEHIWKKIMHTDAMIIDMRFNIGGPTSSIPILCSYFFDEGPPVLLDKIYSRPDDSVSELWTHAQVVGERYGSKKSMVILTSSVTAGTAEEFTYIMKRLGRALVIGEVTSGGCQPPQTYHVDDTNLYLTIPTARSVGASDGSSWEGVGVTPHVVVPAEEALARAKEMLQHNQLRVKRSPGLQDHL

Apo-E = Apo-E (Homo sapiens, UniProt P02649)
Apo-E, sequence (P02649 19-317): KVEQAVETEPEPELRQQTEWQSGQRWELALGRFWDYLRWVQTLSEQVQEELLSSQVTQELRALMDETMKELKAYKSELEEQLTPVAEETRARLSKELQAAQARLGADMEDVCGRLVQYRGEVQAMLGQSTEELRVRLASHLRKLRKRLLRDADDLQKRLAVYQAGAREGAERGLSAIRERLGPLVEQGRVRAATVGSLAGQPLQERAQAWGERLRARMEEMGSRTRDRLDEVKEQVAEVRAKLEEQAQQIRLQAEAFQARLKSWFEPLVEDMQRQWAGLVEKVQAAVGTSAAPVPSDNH
Procedure, shortened: (§1)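 Recombinant human proteins from commercial sources were amine-coupled to a carboxyl sensor chip beside an unmodified reference surface. Test compound in 100% DMSO was diluted to 1–100 µM in running buffer (10 mM PBS, 0.1% polyvinylpyrrolidone, 5% DMSO, pH 7.4) and given as a Taylor-dispersion gradient, three injections each, at 25 °C and 10 Hz. Sensorgrams were zeroed and double-referenced against buffer blanks, and equilibrium constants were fitted.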

Apo-M = Apo-M (Homo sapiens, UniProt O95445)
Apo-M, sequence (O95445 whole entry): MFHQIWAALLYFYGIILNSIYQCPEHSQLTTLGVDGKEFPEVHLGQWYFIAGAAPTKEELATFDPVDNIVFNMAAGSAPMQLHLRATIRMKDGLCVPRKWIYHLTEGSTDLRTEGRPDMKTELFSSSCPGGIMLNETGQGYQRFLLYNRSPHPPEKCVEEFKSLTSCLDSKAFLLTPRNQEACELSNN
Procedure, shortened: as §1

Apo-AI = Apo-AI (Homo sapiens, UniProt P02647)
Apo-AI, sequence (P02647 25-267): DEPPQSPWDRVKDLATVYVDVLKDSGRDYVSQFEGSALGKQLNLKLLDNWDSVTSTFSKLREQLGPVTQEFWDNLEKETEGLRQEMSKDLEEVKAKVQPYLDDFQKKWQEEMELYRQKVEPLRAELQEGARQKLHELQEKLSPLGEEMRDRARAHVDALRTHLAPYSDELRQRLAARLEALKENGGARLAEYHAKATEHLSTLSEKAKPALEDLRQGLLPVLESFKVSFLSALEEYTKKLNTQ

Apo-AII = Apo-AII (Homo sapiens, UniProt P02652)
Apo-AII, sequence (P02652 24-100): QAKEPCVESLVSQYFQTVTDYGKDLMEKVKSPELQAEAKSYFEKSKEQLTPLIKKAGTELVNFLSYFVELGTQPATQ
Procedure, shortened: as §1

Apo-D = Apo-D (Homo sapiens, UniProt P05090)
Apo-D, sequence (P05090 21-189): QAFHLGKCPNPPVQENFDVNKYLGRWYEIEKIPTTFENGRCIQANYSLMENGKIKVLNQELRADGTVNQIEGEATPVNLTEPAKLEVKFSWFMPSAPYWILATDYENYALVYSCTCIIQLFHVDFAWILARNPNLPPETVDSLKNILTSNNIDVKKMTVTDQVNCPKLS
Procedure, shortened: as §1

GSTP1, sequence (P09211 2-210): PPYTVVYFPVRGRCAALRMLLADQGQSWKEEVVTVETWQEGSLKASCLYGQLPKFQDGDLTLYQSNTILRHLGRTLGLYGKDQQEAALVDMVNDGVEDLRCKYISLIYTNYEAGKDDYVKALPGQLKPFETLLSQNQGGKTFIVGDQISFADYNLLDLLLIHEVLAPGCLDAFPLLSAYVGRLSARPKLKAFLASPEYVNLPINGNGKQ

Kd (GSTP1) [nM] | Kd (Human IRBP) [nM] | Kd (Apo-E) [nM] | Kd (Apo-M) [nM] | Kd (Apo-AI) [nM] | Kd (Apo-AII) [nM] | Kd (Apo-D) [nM] | SMILES
150 ± 20 | 1640 ± 60 | – | – | – | – | – | CC1=C(/C=C/C(C)=C/C=C/C(C)=C/C=C/C=C(C)/C=C/C=C(C)/C=C/C2=C(C)C(=O)[C@@H](O)CC2(C)C)C(C)(C)C[C@H](O)C1=O [Astaxanthin]
– | 1060 ± 200 | 21000 ± 1000 | 35000 ± 1000 | 12100 | 6100 ± 300 | 84000 ± 1000 | CC1=C[C@H](O)CC(C)(C)[C@H]1/C=C/C(C)=C/C=C/C(C)=C/C=C/C=C(C)/C=C/C=C(C)/C=C/C1=C(C)C[C@@H](O)CC1(C)C [Lutein]
53 ± 10 | 1640 ± 500 | 9250 | 81000 ± 9000 | 5620 | 1840 ± 90 | 68200 | CC1=C(/C=C/C(C)=C/C=C/C(C)=C/C=C/C=C(C)/C=C/C=C(C)/C=C/C2=C(C)C[C@@H](O)CC2(C)C)C(C)(C)C[C@H](O)C1 [Zeaxanthin]
55 ± 30 | 1850 ± 300 | 6220 | 35400 ± 800 | 7900 ± 200 | 1600 ± 700 | 45600 | CC1=C(/C=C/C(C)=C/C=C/C(C)=C/C=C/C=C(C)/C=C/C=C(C)/C=C/C2=C(C)C[C@H](O)CC2(C)C)C(C)(C)C[C@H](O)C1 [meso-Zeaxanthin]
– | 920 ± 100 | 400 ± 60 | 50 | 330 ± 30 | – | 10 | CC1=C(/C=C/C(C)=C/C=C/C(C)=C/C=C/C=C(C)/C=C/C=C(C)/C=C/C2=C(C)CCCC2(C)C)C(C)(C)CCC1 [β-Carotene]
